Screening results as filed in PubChem.
Most compounds without a hit are left out; they make up all but 2.2% or so of the library.
E-sel inducer: E-selectin induction in HUVECs, primary screen, imaging, HUVEC, immunofluorescence imaging, single point; actives 0.37% (n = 260,000); AID 686992, 2013; normalized: neutral wells 0, TNF-alpha wells 100; activation, % at 7.58 µM;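 active = mean E-selectin-positive cell signal at least 10% of the positive control, reached in at least 60% of replicates, without over 20% cell loss; inconclusive = no rule given, readout overlaps actives, possibly toxicity-flagged; inactive = the rest, including those meeting only one limit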
Target sequence (P16581 whole entry, looked up): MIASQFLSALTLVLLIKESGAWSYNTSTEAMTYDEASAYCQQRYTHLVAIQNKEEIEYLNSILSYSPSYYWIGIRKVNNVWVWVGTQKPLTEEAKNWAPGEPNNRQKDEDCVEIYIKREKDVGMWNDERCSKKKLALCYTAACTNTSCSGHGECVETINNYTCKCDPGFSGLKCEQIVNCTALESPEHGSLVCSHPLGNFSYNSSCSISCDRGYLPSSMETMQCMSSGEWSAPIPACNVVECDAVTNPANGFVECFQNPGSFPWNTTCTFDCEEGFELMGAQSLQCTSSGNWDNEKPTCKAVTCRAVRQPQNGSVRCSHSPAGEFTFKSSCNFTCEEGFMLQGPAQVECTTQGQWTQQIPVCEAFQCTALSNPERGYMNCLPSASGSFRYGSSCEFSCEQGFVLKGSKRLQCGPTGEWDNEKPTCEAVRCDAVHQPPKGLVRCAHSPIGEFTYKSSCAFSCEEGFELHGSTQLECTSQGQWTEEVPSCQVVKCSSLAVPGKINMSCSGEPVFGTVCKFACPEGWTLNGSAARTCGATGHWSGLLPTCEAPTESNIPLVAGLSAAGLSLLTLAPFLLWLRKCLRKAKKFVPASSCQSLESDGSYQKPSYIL
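Assay system: HUVEC primary endothelial cells. Input: 3,000 HUVEC seeded per well. Doses: one compound dose added by pin transfer. Read-out basis: % PE-positive cells. Benchmarks: TNF-alpha high, DMSO low. Detection: immunofluorescence imaging. Buffer or medium: EGM-2, gelatin.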
DENV2 CPE: inhibitors of DENV2 cytopathic effect, primary screen, cell-based, plate reader, single concentration; DENV2-infected cells, cytopathic effect rescue; CPE inhibition, % at 9.99 µM; actives 1.7% (n = 350,000); in the data active = CPE inhibition above about 20%, passing the limit was not always enough; inconclusive = no clear call, values can overlap the other calls; tested in BHK-21 cells
Statin myotox sup: suppressors of statin myotoxicity in C2C12 myotubes, primary screen, cell-based, single point, plate reader; rescue of ATP level, % at 7.49 µM; C2C12 myotubes + simvastatin, ATP luminescence, 48 h; scaled: DMSO 0, geranylgeraniol control 100; actives 0.78% (n = 330,000);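 active = mean ATP rescue above about 67%, or every replicate alone reaching that limit, limit read from the data, passing the limit was not always enough; inconclusive = no clear call, values can overlap the other calls; inactive = mean under the limit and some replicate under it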;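 note: myotubes were challenged with 10 µM simvastatin during compound exposure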
Hits are given with their value; 0 = inactive; ? = inconclusive; - = no result given; ! = a repeat was not active.

SMILES | E-sel inducer | DENV2 CPE | Statin myotox sup
CO[C@H]1CN(C)C(=O)c2ccc(NC(=O)Nc3cc(F)ccc3F)cc2OC[C@H](C)N(C)C[C@@H]1C | 0 | 0 | -
CN(C)C(=O)[C@@H]1[C@@H](CO)[C@@H]2Cn3c(ccc(C4=CCCCC4)c3=O)[C@H]1N2C | 0 | 0 | 0
COCC(=O)Nc1ccc2c(c1)[C@@H]1C[C@H](CC(=O)NC3CCCCC3)O[C@@H](CO)[C@@H]1O2 | 0 | 0 | 0
C[C@@H]1CCCCO[C@@H](CN(C)Cc2ccc(Cl)c(Cl)c2)[C@H](C)CN([C@@H](C)CO)C(=O)c2cc(NC(=O)Nc3ccc(C(F)(F)F)cc3)ccc2O1 | 0 | 0 | 0
C[C@@H]1CN([C@H](C)CO)C(=O)c2cc(NC(=O)Nc3ccccc3)ccc2O[C@@H]1CN(C)S(=O)(=O)c1cn(C)cn1 | 0 | 0 | -
CCn1c(SCc2cccc(F)c2)nnc1-c1ccncc1 | 0 | 47 | 0
Nc1nnc(SCC(=O)Nc2nnc(-c3ccccc3)o2)s1 | 0 | 0 | 0
N#C[C@H]1[C@@H](c2ccc(C#CC3CCCCC3)cc2)[C@@H](CO)N1C(=O)Cc1ccccn1 | - | 0 | 0
O=C(C[C@H]1C[C@@H]2c3cc(NC(=O)Cc4ccncc4)ccc3O[C@@H]2[C@H](CO)O1)NCCN1CCCCC1 | 0 | 0 | 0
CCCCN1C(=O)/C(=C/C=C2\SCCN2C)SC1=S | 38 | 0 | -
COC(=O)C1=C(C)N(Cc2ccccc2)C(=O)N[C@H]1c1ccc(Br)cc1 | 0 | 0 | 0
COc1ccc2c3c(n(C)c2c1)[C@@H](CO)NCC31CN(Cc2cc(F)ccc2F)C1 | 0 | 31 | -
COc1ccc(S(=O)(=O)N2CCN(CC(=O)NC3CC3)CC2)cc1 | 0 | 23 | 0
NC1=NC(=Nc2ccc(Cl)cc2)c2ccccc21 | 0 | 0 | -
COc1ccc(CN(C)C[C@@H]2OCCCC[C@H](C)Oc3ccc(NC(=O)NC(C)C)cc3C(=O)N([C@H](C)CO)C[C@H]2C)cc1 | 0 | 0 | 0
COC(=O)C1=C(C)N(Cc2cccc(C(F)(F)F)c2)C(=NCc2ccc(OC)cc2)NC1c1ccccc1C(F)(F)F (centres undefined) | 0 | 0 | -
C[C@H]1CN([C@@H](C)CO)C(=O)c2cc(NS(=O)(=O)c3cccs3)ccc2O[C@H]1CN(C)CC1CCCCC1 | 0 | 0 | 0
C[C@@H]1CN([C@H](C)CO)C(=O)Cc2cc(NC(=O)CCCCCC(=O)Nc3ccccc3N)ccc2O[C@@H]1CN(C)S(C)(=O)=O | 0 | 91 | 0
CCn1c(SCc2cccc(F)c2)nnc1-c1cccnc1 | - | 0 | -
COc1ccc(NC(=O)Nc2ccc3c(c2)C(=O)N([C@H](C)CO)C[C@@H](C)[C@H](CN(C)Cc2ccc(C(=O)O)cc2)OCCCC[C@H](C)O3)cc1 | 0 | 0 | -
CO[C@H]1CN(C)C(=O)c2cc(NS(=O)(=O)c3ccccc3)ccc2OC[C@H](C)N(C)C[C@H]1C | 0 | 27 | 0
Cc1cc(N2CCCC2)nc(-c2ccccc2O)n1 | - | - | 114.6
CCC(=O)N(C)C[C@@H]1Oc2cc(-c3ccc(OC)cc3)ccc2S(=O)(=O)N([C@@H](C)CO)C[C@@H]1C | 0 | 0 | 0
CN1C(=O)c2cc(NC(=O)c3ccc(F)c(F)c3)ccc2OC[C@@H]2O[C@H](CC(=O)N3CCCCC3)CC[C@@H]21 | 0 | 0 | 0
C[C@@H]1CN([C@H](C)CO)C(=O)Cc2cc(NC(=O)C3CCCCC3)ccc2O[C@@H]1CN(C)Cc1ccccc1 | 0 | 0 | 0
SMILES | E-sel inducer | DENV2 CPE | Statin myotox sup
C[C@@H]1CN([C@H](C)CO)C(=O)c2cc(NC(=O)NC3CCCCC3)ccc2O[C@H]1CN(C)C(=O)Nc1ccc(C(F)(F)F)cc1 | 0 | 0 | 0
COc1cccc(/C=C2/SC(=S)N(CCC(=O)N3CCOCC3)C2=O)c1 | - | 0 | 0
Cc1cc2c(=O)n(C)c(SCC(=O)Nc3cccc(F)c3)nc2s1 | - | 0 | 0
COc1ccc(C(C)(O)c2nc(-c3ccc(OC)c(OC)c3)cs2)cc1 (centres undefined) | 0 | 0 | 0
O=C(C[C@H]1CC[C@@H]2[C@H](COC[C@H](O)CN2CC2CCOCC2)O1)N1CCOCC1 | 0 | 49 | 0
CS(=O)(=O)N1[C@@H]2c3ccc(C4=CCCC4)c(=O)n3C[C@H]1[C@H](CO)[C@H]2C(=O)N1CCCCC1 | 0 | 0 | 0
COc1ccc(S(=O)(=O)N2CCN(Cc3ccc(Cl)cc3)CC2)cc1 | - | - | 0
CC(Oc1ccc(Cl)cc1)C(=O)Nc1ccccc1N1CCOCC1 (centres undefined) | 0 | 0 | 0
O=C1CCCCC(=O)[C@H](O)C[C@H](c2ccccc2)O1 | 0 | 0 | -
O=C(Cc1ccc(S(=O)(=O)N2CCOCC2)s1)NCC(=O)Nc1ccccc1Br | 0 | 126 | 0
Cc1ccc(-c2cnc3c(c2)C(=O)N([C@@H](C)CO)C[C@@H](C)[C@H](CN(C)C(=O)CN(C)C)O3)cc1 | 0 | ? | 0
COC(=O)N(C)C[C@@H]1OCc2ccccc2-c2ccccc2C(=O)N([C@@H](C)CO)C[C@@H]1C | 0 | 0 | -
CC(C)NC(=O)Nc1ccc2c(c1)C(=O)N(C)[C@@H]1CC[C@H](CC(=O)NC3CCCCC3)O[C@H]1CO2 | 0 | 0 | 0
C[C@@H]1CN([C@@H](C)CO)C(=O)Cc2cc(NS(=O)(=O)c3ccc(F)cc3)ccc2O[C@H]1CN(C)S(=O)(=O)c1ccc(Cl)cc1 | 33.9 | 0 | 0
NC1=NC(=Nc2ccccc2)c2ccccc21 | - | - | 134.1
C[C@@H]1CN([C@@H](C)CO)C(=O)Cc2cc(N(C)C)ccc2O[C@H]1CN(C)Cc1ccc(C(F)(F)F)cc1 | 0 | 0 | 97
COc1ccc(-c2sc3ccccc3c2/C=C/c2ccc(OC)c(OC)c2)cc1 | 0 | 0 | 0
Cc1ccc(S(=O)(=O)N(C)C[C@H]2Oc3ccc(NC(=O)C4CCCCC4)cc3C(=O)N([C@@H](C)CO)C[C@@H]2C)cc1 | 0 | 0 | 0
C[C@@H]1CN([C@H](C)CO)C(=O)Cc2cc(NS(=O)(=O)c3ccc(Cl)cc3)ccc2O[C@H]1CN(C)C(=O)Nc1cccc2ccccc12 | 0 | 0 | 0
C[C@H](N)c1nnc(SCC(=O)c2ccc(Cl)cc2)o1 | - | - | 119
C[C@@H]1CN([C@@H](C)CO)C(=O)c2cc(NS(=O)(=O)c3ccccc3)ccc2O[C@@H](C)CCCCO[C@@H]1CN(C)Cc1ccc2c(c1)OCO2 | - | 0 | -
O=C(NCC1CCCCC1)c1cccnc1Cl | - | 0 | 0
